Data as given in ChEMBL document CHEMBL1136986, “Identification of anxiolytic/nonsedative agents among indol-3-ylglyoxylamides acting as functionally selective agonists at the gamma-aminobutyric acid-A (GABAA) alpha2 benzodiazepine receptor” (J Med Chem, 2009).
The source made the active and inactive calls. The calls are words filed in the database; no cut-off is given here.

Experiments:
[1] = Displacement of [3H]flumazenil from Benzodiazepine receptor in bovine cerebral cortex membrane; assay type: cell membranes, Bos taurus
[2] = biological target: GABA-A receptor; alpha-1/beta-2/gamma-2 (Rattus norvegicus, UniProt P18508+P62813+P63138); experiment: Displacement of [3H]flumazenil from rat GABA-A alpha-1-beta-2-gamma-2 receptor expressed in HEK293 cells; assay type: cell-based
Procedure, shortened: (§1)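 HEK293 membranes expressing rat α1β2γ2, α2β2γ2 or α5β3γ2, made in 10 mM potassium phosphate pH 7.4 (48000g, 4 °C) and resuspended with 100 mM KCl. Ki is mean ± SEM of three determinations in triplicate.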

[3] = biological target: Gamma-aminobutyric acid receptor subunit alpha-2 (Rattus norvegicus) (UniProt P23576); experiment: Displacement of [3H]flumazenil from rat GABA-A alpha-2-beta-2-gamma-2 receptor expressed in HEK293 cells at 10 uM; assay type: cell-based
Procedure, shortened: (§2)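 HEK293 membranes expressing rat α2β2γ2 or α5β3γ2 incubated with [3H]flumazenil 1-2 nM for 1 h at 4 °C, in 10 mM potassium phosphate pH 7.4 with 100 mM KCl. Compound tested at 10 µM.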

[4] = biological target: GABA A receptor alpha-5/beta-3/gamma-2 (Rattus norvegicus) (UniProt P18508+P19969+P63079); experiment: Displacement of [3H]flumazenil from rat GABA-A alpha-5-beta-3-gamma-2 receptor expressed in HEK293 cells at 10 uM; assay type: cell-based; procedure, shortened: as §2
[5] = biological target: Gamma-aminobutyric acid receptor subunit alpha-2 (Rattus norvegicus, UniProt P18508+P23576+P63138); experiment: Displacement of [3H]flumazenil from rat GABA-A alpha-2-beta-2-gamma-2 receptor expressed in HEK293 cells; assay type: cell-based; procedure, shortened: as §1
[6] = biological target: GABA A receptor alpha-5/beta-3/gamma-2 (Rattus norvegicus, UniProt P18508+P19969+P63079); experiment: Displacement of [3H]flumazenil from rat GABA-A alpha-5-beta-3-gamma-2 receptor expressed in HEK293 cells; assay type: cell-based; procedure, shortened: as §1
[7] = biological target: GABA-A receptor; alpha-1/beta-2/gamma-2 (Rattus norvegicus) (UniProt P18508+P62813+P63138); experiment: Agonist activity at rat GABA-A alpha-1-beta-2-gamma-2 receptor expressed in HEK293 cells assessed as increase in 36Cl- influx; assay type: functional, cell-based
Procedure, shortened: (§3)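 36Cl- uptake in HEK293 cells stably expressing rat α1β2γ2 or α2β2γ2, grown 3 days on polylysine-coated coverslips. Cells washed in HEPES/NaCl buffer pH 7.4, then dipped at room temperature into 36Cl- (2 µCi/mL) with drug, with or without GABA at EC20. Influx stopped after 8 s in ice-cold buffer with 0.1 mM picrotoxin. Result is % increase of EC20 GABA response, ≥5 independent experiments.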

[8] = biological target: Gamma-aminobutyric acid receptor subunit alpha-2 (Rattus norvegicus) (UniProt P23576); experiment: Agonist activity at rat GABA-A alpha-2-beta-2-gamma-2 receptor expressed in HEK293 cells assessed as increase in 36Cl- influx; assay type: functional, cell-based; procedure, shortened: as §3
[9] = system: Mus musculus; experiment: Anxiolytic effect in CD1 mouse assessed as increase in time spent in white compartment at 20 mg/kg, ip by light/dark box test; assay type: functional, organism-based; set-up: dose 20 mg/kg
Procedure, shortened: (§4)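 Male CD-1 mice (35-40 g), acclimatized 4 weeks to a reversed light cycle. […] Testing started 1 h later, with mouse placed in the lit chamber for a 5 min videotaped session.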

[10] = system: Mus musculus; experiment: Anxiolytic effect in CD1 mouse assessed as increase in number of transfers from lit to the dark area at 20 mg/kg, ip by light/dark box test; assay type: functional, organism-based; set-up: dose 20 mg/kg; procedure, shortened: as §4
[11] = organism: Bos taurus; experiment: Displacement of [3H]flumazenil from Benzodiazepine receptor in bovine cerebral cortex membrane at 10 uM; assay type: cell membranes
[12] = system: Mus musculus; experiment: Toxicity in CD1 mouse assessed as sedative effect at 20 mg/kg, ip by light/dark box test; assay type: organism-based; set-up: dose 20 mg/kg, route intraperitoneal; conditions: in vivo; procedure, shortened: as §4
[13] = system: Mus musculus; experiment: Toxicity in CD1 mouse assessed as sedative effect at 1.25 mg/kg, ip by light/dark box test; assay type: organism-based; set-up: dose 1.25 mg/kg, route intraperitoneal; conditions: in vivo
Procedure, shortened: (§5)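 Male CD-1 albino mice (35-40 g), acclimatized 4 weeks to reversed 12 h light cycle, dosed ip in 1% carboxymethylcellulose vehicle; 1 h later placed in centre of lit chamber of light/dark box for 5 min, videotaped. Scored time in white compartment, lit/dark transfers, and rearings plus line crossings (activity) expressed per TW; n = 4-6, mean ± SEM versus vehicle.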

[14] = system: Mus musculus; experiment: Anxiolytic effect in CD1 mouse assessed as increase in time spent in white compartment at 1.25 mg/kg, ip by light/dark box test; assay type: functional, organism-based; set-up: dose 1.25 mg/kg; procedure, shortened: as §5
[15] = system: Mus musculus; experiment: Anxiolytic effect in CD1 mouse assessed as increase in number of transfers from lit to the dark area at 1.25 mg/kg, ip by light/dark box test; assay type: functional, organism-based; set-up: dose 1.25 mg/kg; procedure, shortened: as §5

Sequence of GABA A receptor alpha-5/beta-3/gamma-2 (P18508 whole entry): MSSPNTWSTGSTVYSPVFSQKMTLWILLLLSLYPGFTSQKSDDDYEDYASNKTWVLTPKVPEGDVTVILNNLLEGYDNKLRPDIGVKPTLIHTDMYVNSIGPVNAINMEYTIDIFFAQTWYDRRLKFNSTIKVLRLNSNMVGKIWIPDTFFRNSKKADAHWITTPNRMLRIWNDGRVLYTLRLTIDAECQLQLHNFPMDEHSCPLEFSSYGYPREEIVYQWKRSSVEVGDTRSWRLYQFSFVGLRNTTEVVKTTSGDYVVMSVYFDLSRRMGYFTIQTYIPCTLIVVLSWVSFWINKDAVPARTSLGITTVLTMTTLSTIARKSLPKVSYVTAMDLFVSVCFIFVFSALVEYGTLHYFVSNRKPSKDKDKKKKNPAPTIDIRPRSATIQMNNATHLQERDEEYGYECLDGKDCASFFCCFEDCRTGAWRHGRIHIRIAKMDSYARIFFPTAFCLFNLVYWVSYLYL
Sequence of GABA A receptor alpha-5/beta-3/gamma-2 (P19969 whole entry): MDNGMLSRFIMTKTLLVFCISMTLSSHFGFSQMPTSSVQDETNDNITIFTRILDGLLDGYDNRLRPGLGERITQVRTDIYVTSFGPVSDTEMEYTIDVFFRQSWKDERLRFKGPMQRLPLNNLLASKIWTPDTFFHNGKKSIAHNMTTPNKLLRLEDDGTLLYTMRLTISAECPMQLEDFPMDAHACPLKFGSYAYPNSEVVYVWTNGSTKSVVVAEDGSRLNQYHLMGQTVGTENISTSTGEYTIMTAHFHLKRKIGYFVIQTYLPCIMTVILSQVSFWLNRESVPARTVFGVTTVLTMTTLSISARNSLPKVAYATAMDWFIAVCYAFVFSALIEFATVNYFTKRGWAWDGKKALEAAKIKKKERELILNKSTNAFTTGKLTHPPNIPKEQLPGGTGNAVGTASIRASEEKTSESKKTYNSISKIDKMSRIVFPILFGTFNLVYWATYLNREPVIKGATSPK
Sequence of GABA A receptor alpha-5/beta-3/gamma-2 (P63079 whole entry): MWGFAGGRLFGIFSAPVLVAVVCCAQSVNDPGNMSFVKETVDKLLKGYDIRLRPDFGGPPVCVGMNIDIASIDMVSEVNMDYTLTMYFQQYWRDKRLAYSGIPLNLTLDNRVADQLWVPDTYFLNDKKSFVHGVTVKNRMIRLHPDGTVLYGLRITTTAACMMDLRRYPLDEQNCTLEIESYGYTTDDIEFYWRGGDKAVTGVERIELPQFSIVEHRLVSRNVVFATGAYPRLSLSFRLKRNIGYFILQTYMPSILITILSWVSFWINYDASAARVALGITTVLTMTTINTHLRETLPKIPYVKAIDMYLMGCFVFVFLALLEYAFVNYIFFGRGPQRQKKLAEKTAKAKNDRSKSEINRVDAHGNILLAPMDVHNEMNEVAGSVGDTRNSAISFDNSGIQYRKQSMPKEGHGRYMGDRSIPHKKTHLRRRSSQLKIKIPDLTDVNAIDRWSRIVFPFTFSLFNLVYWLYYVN
Sequence of GABA-A receptor; alpha-1/beta-2/gamma-2 (P18508 whole entry): as the sequence (P18508 whole entry) above
Sequence of GABA-A receptor; alpha-1/beta-2/gamma-2 (P62813 whole entry): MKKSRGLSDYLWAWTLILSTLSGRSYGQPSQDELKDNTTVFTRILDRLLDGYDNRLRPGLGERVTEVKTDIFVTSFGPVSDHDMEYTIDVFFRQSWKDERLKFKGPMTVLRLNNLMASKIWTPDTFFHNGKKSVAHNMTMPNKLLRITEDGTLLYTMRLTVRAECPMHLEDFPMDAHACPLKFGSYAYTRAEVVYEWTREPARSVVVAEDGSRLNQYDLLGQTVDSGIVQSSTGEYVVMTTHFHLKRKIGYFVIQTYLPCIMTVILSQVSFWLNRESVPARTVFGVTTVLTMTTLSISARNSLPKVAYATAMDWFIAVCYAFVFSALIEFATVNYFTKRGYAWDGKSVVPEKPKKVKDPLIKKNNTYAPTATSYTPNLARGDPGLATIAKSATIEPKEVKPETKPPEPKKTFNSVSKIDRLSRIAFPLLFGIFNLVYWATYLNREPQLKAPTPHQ
Sequence of GABA-A receptor; alpha-1/beta-2/gamma-2 (P63138 whole entry): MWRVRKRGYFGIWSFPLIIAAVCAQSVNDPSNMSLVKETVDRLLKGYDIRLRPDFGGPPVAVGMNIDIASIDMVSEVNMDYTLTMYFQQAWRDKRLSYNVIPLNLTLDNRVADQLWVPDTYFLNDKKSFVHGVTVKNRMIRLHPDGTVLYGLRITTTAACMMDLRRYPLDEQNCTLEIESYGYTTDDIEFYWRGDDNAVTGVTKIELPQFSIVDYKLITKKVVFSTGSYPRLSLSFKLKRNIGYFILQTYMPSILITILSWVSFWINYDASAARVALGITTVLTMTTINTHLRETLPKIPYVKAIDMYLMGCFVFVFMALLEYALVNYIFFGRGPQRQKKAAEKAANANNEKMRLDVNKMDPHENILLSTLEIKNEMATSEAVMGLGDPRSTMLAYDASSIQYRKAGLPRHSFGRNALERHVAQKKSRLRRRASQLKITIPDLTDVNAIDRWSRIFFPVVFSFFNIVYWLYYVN
Sequence of Gamma-aminobutyric acid receptor subunit alpha-2 (P23576 whole entry, one chain of several): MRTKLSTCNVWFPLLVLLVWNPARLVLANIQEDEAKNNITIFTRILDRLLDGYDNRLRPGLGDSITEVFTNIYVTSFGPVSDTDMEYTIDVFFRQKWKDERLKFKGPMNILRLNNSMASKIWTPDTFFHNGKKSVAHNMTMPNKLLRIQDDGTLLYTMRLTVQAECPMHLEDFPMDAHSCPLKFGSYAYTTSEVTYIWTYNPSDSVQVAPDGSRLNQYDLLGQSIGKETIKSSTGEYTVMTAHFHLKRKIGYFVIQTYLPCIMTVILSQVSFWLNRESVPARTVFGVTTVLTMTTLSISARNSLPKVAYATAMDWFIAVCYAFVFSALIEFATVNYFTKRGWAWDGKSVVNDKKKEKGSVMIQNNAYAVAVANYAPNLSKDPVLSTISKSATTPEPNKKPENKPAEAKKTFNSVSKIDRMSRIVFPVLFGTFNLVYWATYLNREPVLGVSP
Sequence of Gamma-aminobutyric acid receptor subunit alpha-2 (Rattus norvegicus) (P23576 whole entry): as the sequence (P23576 whole entry, one chain of several) above

| Compound | Ki [1] | Ki [2] | Ki [5] | other results |
| --- | --- | --- | --- | --- |
| O=C(NC1CCc2cc(F)ccc21)C(=O)c1c[nH]c2ccccc12 (racemic) | 2160 nM | 2050 nM | – | inhibition [3]: 29%; inhibition [4]: 44% |
| COc1ccc2c(c1)CCC2NC(=O)C(=O)c1c[nH]c2ccc([N+](=O)[O-])cc12 (racemic) | 13 nM | 28 nM | 231 nM | Ki [6]: 252 nM |
| O=C(N[C@@H]1CCc2ccccc21)C(=O)c1c[nH]c2ccc([N+](=O)[O-])cc12 | 28 nM | – | 85 nM | Activity [7]: 1%; Activity [8]: 48%; Activity [9]: inactive; Activity [10]: inactive |
| O=C(NC1CCc2cc(F)ccc21)C(=O)c1c[nH]c2ccc([N+](=O)[O-])cc12 (racemic) | 300 nM | 195 nM | 810 nM | Ki [6]: 1420 nM |
| O=C(NCc1ccc([N+](=O)[O-])cc1)C(=O)c1c[nH]c2ccc([N+](=O)[O-])cc12 | 620 nM | 293 nM | 2980 nM | Ki [6]: 2220 nM |
| O=C(NCc1ccccc1)C(=O)c1c[nH]c2ccc([N+](=O)[O-])cc12 | 117 nM | – | – | – |
| O=C(NCc1ccc([N+](=O)[O-])cc1)C(=O)c1c[nH]c2ccccc12 | 21 nM | – | 210 nM | – |
| O=C(NCc1ccccc1)C(=O)c1c[nH]c2ccccc12 | 120 nM | – | – | – |
| Cc1ccc(-c2nc3ccc(C)cn3c2CC(=O)N(C)C)cc1 [ZOLPIDEM] | 51 nM | – | – | – |
| COc1ccc(CNC(=O)C(=O)c2c[nH]c3ccccc23)cc1 | 163 nM | 195 nM | 1950 nM | inhibition [4]: 30% |
| O=C(NC1CCc2cc([N+](=O)[O-])ccc21)C(=O)c1c[nH]c2ccccc12 (racemic) | – | – | – | inhibition [11]: 47% |
| O=C(NC1CCc2cc([N+](=O)[O-])ccc21)C(=O)c1c[nH]c2ccc([N+](=O)[O-])cc12 (racemic) | 178 nM | 200 nM | 513 nM | Ki [6]: 749 nM |
| O=C(NCc1ccc(F)cc1)C(=O)c1c[nH]c2ccccc12 | 52 nM | 245 nM | 118 nM | Ki [6]: 163 nM; Activity [7]: 11%; Activity [8]: 85%; Activity [9]: Active; Activity [10]: Active; Activity [12]: Non-toxic |
| Cc1ccc2c(c1)CCC2NC(=O)C(=O)c1c[nH]c2ccc([N+](=O)[O-])cc12 (racemic) | – | – | – | inhibition [11]: 2% |
| C[C@@H](NC(=O)C(=O)c1c[nH]c2ccccc12)c1ccccc1 | 1310 nM | – | 1550 nM | – |
| O=C(NCc1ccc(F)cc1)C(=O)c1c[nH]c2ccc([N+](=O)[O-])cc12 | – | – | – | inhibition [11]: 24% |
| COc1ccc(CNC(=O)C(=O)c2c[nH]c3ccc([N+](=O)[O-])cc23)cc1 | 53 nM | – | 1650 nM | – |
| Cc1ccc2c(c1)CCC2NC(=O)C(=O)c1c[nH]c2ccccc12 (racemic) | – | – | – | inhibition [11]: 15% |
| COc1ccc2c(c1)CCC2NC(=O)C(=O)c1c[nH]c2ccccc12 (racemic) | 636 nM | 246 nM | 690 nM | inhibition [4]: 28% |
| CN1C(=O)CN=C(c2ccccc2)c2cc(Cl)ccc21 [DIAZEPAM] | 10 nM | – | – | Activity [13]: Non-toxic; Activity [8]: 81%; Activity [14]: Active; Activity [15]: Active |
| C[C@@H](NC(=O)C(=O)c1c[nH]c2ccc([N+](=O)[O-])cc12)c1ccccc1 | 17 nM | – | 121 nM | Activity [7]: 35%; Activity [8]: 79%; Activity [9]: Active; Activity [10]: Active; Activity [12]: Non-toxic |
| O=C(N[C@@H]1CCc2ccccc21)C(=O)c1c[nH]c2ccccc12 | 675 nM | – | 3100 nM | – |
